Reference: PMC3228362 (Biochemistry, 2011)
Values joined by “and” are separate entries in the source; they are usually repeats but may differ in a detail not shown here. Equal values may be shown once. Read-outs that look alike come from different tables or passages of the source. Marks after values point to notes of the source that are not given here.

Legend:
T4 exo^- DNA polymerase [1] = settings: opposite template 2AP, long A+T-rich DNA 1, cited from earlier work
[2] = target: T1, RB69 exo^- DNA polymerase (D222A/D327A, wild type) (Escherichia phage RB69, UniProt Q38087, D222A/D327A); type: biochemical, bacteriophage RB69; settings: opposite template 2AP; for Kd: read-out: Kdincorp, app
How it was run: (§1)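 Single-turnover rapid chemical quench at 22 °C in 66 mM Tris-HCl pH 7.5. Final concentrations were 100 nM 5′-32P-labeled DNA, 1 μM polymerase, 10 mM MgCl2 and varying dNTP. Reactions were quenched with 0.5 M EDTA. Products were resolved on 20% acrylamide/8 M urea gels and quantified by phosphorimaging. Data were fit to a single exponential.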

T4 exo^- DNA polymerase [3] = test: Nucleotide incorporation opposite template 2AP; type: biochemical, bacteriophage T4; settings: for kpol / Kdincorp: long A+T-rich DNA 1, from data of ref 13
[4] = target: T2, RB69 Y567A exo^- DNA polymerase (Escherichia phage RB69, UniProt Q38087, D222A/D327A/Y567A); type: biochemical, bacteriophage RB69
How it was run: as §1

T4 exo^- DNA polymerase [5] = settings: cited from earlier work
[6] = target: T2, RB69 Y567A exo^- DNA polymerase; test: Nucleotide binding opposite template 2AP; design: species or system bacteriophage RB69; settings: for Kd: opposite template 2AP
How it was run: (§2)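 Chain-terminated (dideoxy) 2AP-labeled primer-template DNA at 200 nM with a 2 to 2.5-fold excess of polymerase, in 25 mM HEPES pH 7.6, 50 mM NaCl, 1 mM DTT and 10 mM MgCl2. Nucleotide was added incrementally. Excitation was at 315 nm and emission was scanned from 330 to 450 nm with 2 nm band-pass, at 20 °C. Kd was taken from the fluorescence quench curves.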

T4 exo^- DNA polymerase [7] = test: Nucleotide binding opposite template 2AP; design: species or system bacteriophage T4; settings: for Kd: opposite template 2AP
[8] = target: T1, RB69 exo^- DNA polymerase (D222A/D327A, wild type); test: Nucleotide binding opposite template 2AP; design: species or system bacteriophage RB69; settings: for Kd: read-out: Kdbind, opposite template 2AP
How it was run: as §2

DNA polymerase α = settings: cited from earlier work
[9] = A+T- and G+C-rich DNAs (Table 1)
[10] = opposite template 2AP, long A+T-rich DNA 1
[11] = opposite template 2AP, long G+C-rich DNA 2
[12] = opposite template 2AP, short A+T-rich DNA 3
[13] = opposite template 2AP, short G+C-rich DNA 4
[14] = read-out: Kdincorp, app, opposite template 2AP, long A+T-rich DNA 1
[15] = read-out: Kdincorp, app, opposite template 2AP, short A+T-rich DNA 3
[16] = read-out: Kdincorp, app, opposite template 2AP, short G+C-rich DNA 4
[17] = read-out: Kdbind, long A+T-rich DNA 1
[18] = read-out: Kdbind, long G+C-rich DNA 2
[19] = read-out: Kd (Table 3), DNA 1, conditions as Table 1

T1 sequence (Q38087 whole entry D222A/D327A): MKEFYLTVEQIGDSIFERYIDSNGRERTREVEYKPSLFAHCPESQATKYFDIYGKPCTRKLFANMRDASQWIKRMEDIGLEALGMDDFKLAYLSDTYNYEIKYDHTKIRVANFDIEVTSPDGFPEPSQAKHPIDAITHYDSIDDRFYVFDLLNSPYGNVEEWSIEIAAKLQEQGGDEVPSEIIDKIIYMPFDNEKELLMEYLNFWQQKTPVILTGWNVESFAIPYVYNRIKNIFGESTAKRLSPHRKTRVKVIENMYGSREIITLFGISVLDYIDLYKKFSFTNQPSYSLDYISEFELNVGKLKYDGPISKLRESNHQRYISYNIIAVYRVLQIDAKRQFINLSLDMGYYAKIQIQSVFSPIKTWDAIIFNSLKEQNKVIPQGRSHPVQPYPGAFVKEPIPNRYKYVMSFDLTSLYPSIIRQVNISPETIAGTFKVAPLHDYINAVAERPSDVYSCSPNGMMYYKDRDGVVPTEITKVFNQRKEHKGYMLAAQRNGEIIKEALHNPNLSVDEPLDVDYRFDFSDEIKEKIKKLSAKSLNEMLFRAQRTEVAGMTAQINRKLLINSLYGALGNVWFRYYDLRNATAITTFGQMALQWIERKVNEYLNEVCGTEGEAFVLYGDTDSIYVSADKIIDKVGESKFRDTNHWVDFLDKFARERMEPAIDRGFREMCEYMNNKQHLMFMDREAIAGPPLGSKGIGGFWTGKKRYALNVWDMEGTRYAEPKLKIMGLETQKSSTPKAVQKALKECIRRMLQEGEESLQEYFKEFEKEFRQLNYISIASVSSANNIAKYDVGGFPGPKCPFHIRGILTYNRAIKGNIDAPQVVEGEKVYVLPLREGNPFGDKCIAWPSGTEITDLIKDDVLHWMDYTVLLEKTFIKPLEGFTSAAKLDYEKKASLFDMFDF
T2 sequence (Q38087 whole entry D222A/D327A/Y567A): as the sequence (Q38087 whole entry D222A/D327A) above, with Y567A counted along it

Nc1ccn([C@H]2C[C@H](O)[C@@H](COP(=O)(O)O)O2)c(=O)n1 [dCMP]
kpol (overall nucleotide incorporation rate) (T4 exo^- DNA polymerase [1]): 2.3 ± 0.1 s^−1 ^a
kpol (overall nucleotide incorporation rate) ([2]; short A+T-rich DNA 3): slow ^c
kpol / Kdincorp ([2]; short A+T-rich DNA 3): <0.001 to 0.003 µM⁻¹ s⁻¹
kpol (overall nucleotide incorporation rate) ([2]; short G+C-rich DNA 4): slow ^c
kpol / Kdincorp ([2]; short G+C-rich DNA 4): <0.001 to 0.003 µM⁻¹ s⁻¹
kpol / Kdincorp (T4 exo^- DNA polymerase [3]): <0.0008 µM⁻¹ s⁻¹
kpol [4, 9]: ~ 6 s^−1
kpol, fold lower than for incorporation of dTMP [4, 9]: > 30 fold
kpol/Kd incorporation ratio (efficiency of misincorporation) ([4]; longer and shorter A+T-rich DNA substrates): 0.03 to 0.04 µM⁻¹ s⁻¹
kpol/Kd incorporation ratio (efficiency of misincorporation) ([4]; longer and shorter G+C-rich DNA substrates): 0.003 to 0.007 µM⁻¹ s⁻¹
kpol (overall nucleotide incorporation rate) [4, 10]: 6.4 ± 0.6 s⁻¹
kpol / Kdincorp [4, 10]: 0.04 µM⁻¹ s⁻¹
kpol (overall nucleotide incorporation rate) [4, 11]: ~6 s⁻¹
kpol / Kdincorp [4, 11]: ~0.003 µM⁻¹ s⁻¹
kpol (overall nucleotide incorporation rate) [4, 12]: 9.3 ± 0.7 s⁻¹
kpol / Kdincorp [4, 12]: 0.03 µM⁻¹ s⁻¹
kpol / Kdincorp [4, 13]: 0.007 µM⁻¹ s⁻¹
Kd ([4]; read-out: Kd,app for incorporation, shorter A+T- and G+C-rich DNAs (Table 2)): 300 to 360 µM
Kd [4, 14]: ~170 µM and 170 µM
Kd [4, 15]: 298 ± 65 µM
Kd [4, 16]: 361 ± 52 µM

Nc1ccn([C@H]2C[C@H](O)[C@@H](COP(=O)(O)OP(=O)(O)OP(=O)(O)O)O2)c(=O)n1 [dCTP]
inhibition of dTTP binding (T4 exo^- DNA polymerase [5]): not an inhibitor of dTTP binding
Kd (T4 exo^- DNA polymerase [5]; read-out: Kd for binding opposite template 2AP): ≥ 3000 µM
Kd for binding, fold higher than Kd for dTTP binding ([6]; A+T-rich DNA substrate (DNA 1)): < 3 fold
Kd for binding, fold higher than Kd for dTTP binding ([6]; G+C-rich DNA (DNA 2)): > 20 fold
Kd [6, 17]: 24.8 ± 2.1 µM
Kd [6, 18]: ~317 µM and 317 µM
Kd ([6]; read-out: Kdbind, short A+T-rich DNA 3): ~53 µM and 53 µM
Kd ([6]; read-out: Kdbind, short G+C-rich DNA 4): ~373 µM and 373 µM
discrimination against binding compared to dTTP, factor (T4 exo^- DNA polymerase [7]; 30 μM compared to 3 mM): ≥ 100
discrimination against binding compared to dTTP, factor ([8]; 30 μM compared to 3 mM): ≥ 100

Cc1cc(C2CC(O)C(COP(=O)(O)OP(=O)(O)OP(=O)(O)O)O2)c(F)cc1F (centres unmarked) [dFTP, difluorotoluene deoxynucleoside triphosphate]
quench of 2AP fluorescence (T4 exo^- DNA polymerase [5]; at concentrations <150 μM, T4 DNA pol binary complexes): does not quench 2AP fluorescence
Ki (T4 exo^- DNA polymerase [5]; read-out: Ki (competitive inhibitor of dTTP-Mg^2+-induced quenching), T4 DNA pol binary complexes): ~68 µM

Cc1cn([C@H]2C[C@H](O)[C@@H](COP(=O)(O)O)O2)c(=O)[nH]c1=O [dTMP]
kpol (overall nucleotide incorporation rate) (T4 exo^- DNA polymerase [1]): 165 ± 3 s^−1 ^a
Kd (T4 exo^- DNA polymerase [1]; read-out: Kdincorp, app): 367 ± 36 µM
dTMP/dCMP (ratio of kpol / Kdincorp) ([2]; short A+T-rich DNA 3): >1000
kpol (overall nucleotide incorporation rate) ([2]; short A+T-rich DNA 3): 379 ± 28 s⁻¹
kpol / Kdincorp ([2]; short A+T-rich DNA 3): 3.3 µM⁻¹ s⁻¹
dTMP/dCMP (ratio of kpol / Kdincorp) ([2]; short G+C-rich DNA 4): >1000
kpol (overall nucleotide incorporation rate) ([2]; short G+C-rich DNA 4): 201 ± 16 s⁻¹
kpol / Kdincorp ([2]; short G+C-rich DNA 4): 1.0 µM⁻¹ s⁻¹
Kd ([2]; short A+T-rich DNA 3): 114 ± 26 µM
Kd ([2]; short G+C-rich DNA 4): 200 ± 45 µM
incorporation opposite template 2AP favored over incorporation of dCMP (DNA polymerase α): 20- to 25 fold
dTMP/dCMP (ratio of kpol / Kdincorp) (T4 exo^- DNA polymerase [3]; long A+T-rich DNA 1): >560
kpol / Kdincorp (T4 exo^- DNA polymerase [3]): 0.45 ^f μM^−1 s^−1
kpol [4, 9]: ~ 200 s^−1
preference for dTMP over dCMP incorporation ([4]; longer DNA substrates (Table 1)): ~ 300 fold and > 300 fold
dTMP/dCMP (ratio of kpol / Kdincorp) [4, 10]: 375
kpol (overall nucleotide incorporation rate) [4, 10]: 240 ± 11 s⁻¹
kpol / Kdincorp [4, 10]: 15 µM⁻¹ s⁻¹
dTMP/dCMP (ratio of kpol / Kdincorp) [4, 11]: 333
kpol (overall nucleotide incorporation rate) [4, 11]: 190 ± 11 s⁻¹
kpol / Kdincorp [4, 11]: 1 µM⁻¹ s⁻¹
dTMP/dCMP (ratio of kpol / Kdincorp) [4, 12]: 143
kpol (overall nucleotide incorporation rate) [4, 12]: 289 ± 9 s⁻¹
kpol / Kdincorp [4, 12]: 4.3 µM⁻¹ s⁻¹
dTMP/dCMP (ratio of kpol / Kdincorp) [4, 13]: 129
kpol (overall nucleotide incorporation rate) [4, 13]: 233 ± 27 s⁻¹
kpol / Kdincorp [4, 13]: 0.9 µM⁻¹ s⁻¹
Kd [4, 14]: ~16 µM and 16 µM
Kd ([4]; read-out: Kdincorp, app, opposite template 2AP, long G+C-rich DNA 2): 180 ± 75 µM
Kd [4, 15]: 67.3 ± 8 µM
Kd [4, 16]: 263 ± 78 µM
preference for dTMP over dCMP incorporation ([4]; shorter DNAs (Table 2)): ~ 100 fold and > 100 fold

Cc1cn([C@H]2C[C@H](O)[C@@H](COP(=O)(O)OP(=O)(O)OP(=O)(O)O)O2)c(=O)[nH]c1=O [dTTP]
kpol (rate of nucleotide binding) (T4 exo^- DNA polymerase [5]; long A+T-rich DNA 1, rapid = within dead time of stopped flow instrument): rapid ^a
Kd (T4 exo^- DNA polymerase [5]; read-out: Kdbind, opposite template 2AP, long A+T-rich DNA 1): ~35 µM and 35 µM
Kd [6, 17]: 9.2 ± 0.8 µM
Kd [6, 18]: 15.1 ± 1.4 µM
kpol (rate of nucleotide binding) (T4 exo^- DNA polymerase [7]; long G+C-rich DNA 2): rapid
Kd (T4 exo^- DNA polymerase [7]; [18]): 28.7 ± 0.6 µM
Kd ([8]; long A+T-rich DNA 1): 31.1 ± 0.9 µM
Kd ([8]; long G+C-rich DNA 2): 30 ± 0.4 µM

O=c1ccn([C@H]2C[C@H](O)[C@@H](COP(=O)(O)OP(=O)(O)OP(=O)(O)O)O2)c(=O)[nH]1 [dUTP]
Kd [6, 19]: 21 ± 1 µM
Kd (T4 exo^- DNA polymerase [7]; [19]): 74.1 ± 2 µM

O=c1ccn([C@@H]2O[C@H](COP(=O)(O)OP(=O)(O)OP(=O)(O)O)[C@@H](O)[C@H]2O)c(=O)[nH]1 [rUTP]
Kd [6, 19]: 522 ± 55 µM
Kd (T4 exo^- DNA polymerase [7]; [19]): > 3000 µM
